# HSF1 inh: HSF1 inhibitors in luciferase reporter cells, primary screen, cell-based, NIH3T3, luminescence | activity change, negative = inhibition, % at 7.5 µM (by protocol) | actives 0.77% (n = 300,000) | AID 2098, 2009 | NIH3T3-HGL HSE-luciferase, MG132-induced, luminescence 8 h; stronger effect = lower value;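 active means more than half of replicate wells show activity change below -50%, luminescence cut by over half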;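 further: luciferase reports HSF-1 transcriptional activity via heat shock element; 0% = median of DMSO wells and -100% = zero luminescence signal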
# GPR7 antagonist: GPR7 receptor antagonists, primary screen, cell-based, fluorescence, single concentration; GPR7-expressing cells, fluorescence antagonist assay; inhibition, % at 4.4 µM; actives 1.1% (n = 290,000); AID 1861, 2009; in the data active means inhibition above about 16%, passing the limit was not always enough;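 further: cells stimulated with the agonist NPW; 0% = agonist with vehicle and 100% = vehicle without agonist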
# Target sequence (P48145 whole entry, looked up): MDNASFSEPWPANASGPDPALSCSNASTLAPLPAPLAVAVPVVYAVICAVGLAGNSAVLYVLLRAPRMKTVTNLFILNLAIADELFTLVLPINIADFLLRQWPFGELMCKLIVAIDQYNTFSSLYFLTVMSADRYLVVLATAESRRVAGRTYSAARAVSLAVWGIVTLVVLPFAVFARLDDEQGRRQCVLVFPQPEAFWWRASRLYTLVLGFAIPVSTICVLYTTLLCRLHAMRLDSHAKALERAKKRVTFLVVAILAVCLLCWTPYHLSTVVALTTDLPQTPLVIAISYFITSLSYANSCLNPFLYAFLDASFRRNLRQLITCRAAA
# T cruzi repl: inhibitors of intracellular T. cruzi growth, primary screen, luminescence, NIH3T3 host cells; T. cruzi beta-gal in NIH3T3, 90 h; inhibition, % (test concentration not listed); actives 1.4% (n = 300,000); AID 1885, 2009;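 active means mean inhibition across valid replicates above about 55%, limit read from the data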;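 further: signal also drops with host cell toxicity which is not excluded here; 0% = plate median of DMSO wells and 100% = zero luminescence signal; higher percent means less beta-gal luminescence so fewer parasites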
#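 Assay system: NIH/3T3 host cells with β-galactosidase reporter T. cruzi; input: 5,000 host fibroblasts per well; compound: single 50 nL compound addition per well in DMSO; timing: ≥90 h infection period, 3 h prior cell attachment; measured by: GalScreen β-gal luminescence, detergent lysis, 60 min; evaluation: percent inhibition of parasite-derived β-gal signal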
# HSF1 activator: HSF-1 activators, primary screen, NIH3T3-HGL cells, MG132 stress, luminescence, single point | NIH3T3-HGL HSF-1 luciferase reporter, 8 h; 100% = twice DMSO control signal | activation, % at 9 µM | actives 1.7% (n = 300,000) | AID 504408, 2011;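 active means mean replicate activation of at least 50% with a set share of replicates each reaching 50%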;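 further: 0% = median of the neutral control wells and 100% = twice that signal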
# Jurkat NFkB inh: inhibitors of induced NF-kB luciferase reporter, primary screen, TCR NF-kB activation inhibitor project, cell-based, luminescence, uHTS | inhibition, % at 4 µM | Jurkat, PMA/ionomycin-induced NF-kB luciferase reporter | actives 0.53% (n = 330,000) | AID 435003, 2010; in the data active means inhibition above about 50%
# 697 NFkB inh: inhibitors of PMA/ionomycin-induced NF-kB reporter, 697 cells, primary screen, B-cell NF-kB inhibitor project, cell-based, luminescence, uHTS; AID 435022, 2010; 697 B-cell NF-kB luciferase reporter, 16 h; actives 0.33% (n = 330,000); inhibition, % at 4 µM; in the data active means inhibition above about 35%
# GPR7 antag cf: GPR7 receptor antagonists, confirmation, cell-based, fluorescence, single concentration; shares compounds with GPR7 antagonist; GPR7-expressing cells, calcium fluorescence antagonist mode; inhibition, % at 4.4 µM; actives 52% (n = 2,400); in the data active means inhibition above about 24%;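 further: stimulated with the GPR7 agonist NPW; 0% = agonist plus vehicle and 100% = vehicle alone without agonist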
# MCHR1 antagonist: MCHR1 antagonists in cells, counter-screen for GPR7 antagonist project, cell-based, fluorescence, human | shares compounds with GPR7 antagonist | MCHR1-expressing cells, fluorescence antagonist assay | inhibition, % at 4.4 µM | actives 62% (n = 2,400); in the data active means inhibition above about 22%;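 further: 0% = vehicle with agonist and 100% = vehicle without agonist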
# Numbers without * were called inactive; · = no result given. The list is not random: actives were taken first. Their share in the collection is about 4.8%.
SMILES,HSF1 inh,GPR7 antagonist,T cruzi repl,HSF1 activator,Jurkat NFkB inh,697 NFkB inh,GPR7 antag cf,MCHR1 antagonist
N=c1c2c(n(Cc3ccccc3)c3c1CCC3)CCC2,-4,-8,47,-6,40,2,·,·
O=C(COC(=O)c1ccccn1)NCc1ccccc1Cl,7,24*,-4,6,3,1,1,15
COc1ccc(CC(=O)Nc2c(C(=O)N3CCN(c4ccccc4)CC3)oc3ccccc23)cc1OC,-2,-1,16,-1,17,16,·,·
CCOC(=O)Nc1cc(=O)c2ccccc2o1,-7,21*,-47,-5,20,-30,3,19
CSc1cccc(N2CC(C(=O)N(CC(C)C)c3c(N)n(Cc4ccccc4)c(=O)[nH]c3=O)CC2=O)c1 (stereo not drawn),2,·,2,-9,7,7,·,·
Cc1cc(C(=O)NNC(=O)COc2ccccc2Cl)n[nH]1,-2,-3,0,-7,18,4,·,·
Nn1c(SCC(=O)N2CCOCC2)nnc1-c1cccnc1,·,·,·,·,-6,4,·,·
CCC1(C)N([O-])C(C)=C(c2ccccc2)[N+]1=O (stereo not drawn),0,28*,-3,-3,-3,-14,-7,12
CN1CCC(NC(=O)c2cc(-c3cccc(Br)c3)nc3ccccc23)CC1,-4,42*,44,-4,2,3,37*,32*
O=Cc1ccccc1OCCOc1ccccc1C=O,5,24*,-25,27,10,-8,12,25*
C(=N\Nc1nc(N2CCOCC2)nc(N2CCOCC2)n1)/c1ccco1,8,-8,9,-8,-1,17,·,·
CCOC(=O)c1sc(/N=C/c2c(C)[nH]n(-c3ccccc3)c2=O)c(C#N)c1C,-2,-6,-10,-1,3,12,·,·
CS(=O)(=O)c1ccc2nc(NC(=O)Nc3ccccc3F)sc2c1,11,59*,-5,30,-124,-154,36*,16
O=C(Nc1ccc(Cl)cc1Cl)c1ccc2c(=O)n3c(nc2c1)CCC3,27,·,-5,37,-100,-126,·,·
COc1ccc(C(=O)NC2CCN(CC(=O)N3CCCCC3)CC2)cc1,-6,2,-10,12,-16,-11,·,·
COc1ccc(OC(=O)CCc2c[nH]c3ccccc23)cc1,-3,16,2,-11,-3,-3,·,·
CC(=O)N1c2ccc(C)cc2C(c2ccccc2)CC1C (stereo not drawn),34,6,16,58*,-2,23,·,·
CC(C(=O)Nc1ccc2c(c1)OCCO2)c1ccc([N+](=O)[O-])cc1 (stereo not drawn),6,47*,-4,2,5,2,70*,51*
CCOC(=O)CCc1c(C)c2ccc(OCC)c(C)c2oc1=O,-4,32*,-10,15,-9,3,42*,30*
O=C(NCCN1CCOCC1)c1cc2ccccc2oc1=O,8,-6,-4,-11,-11,-14,·,·
CCOc1ccc(NC(=O)CN2C(=O)NC(C)(c3ccc(OC(F)F)cc3)C2=O)cc1 (stereo not drawn),1,75*,11,23,-12,11,81*,74*
CCOC(=O)c1ccc(NC(=O)Nc2ccc(F)cc2)cc1,22,23*,-9,6,-44,-29,47*,55*

# Source: PubChem
